This is an account of results in ChEMBL document CHEMBL4732089, “Novel σ antagonists designed for tumor therapy: Structure - activity relationships of aminoethyl substituted cyclohexanes” (Eur J Med Chem, 2021).

Structures are written as SMILES. The source made the active and inactive calls. The calls are words filed in the database; no cut-off is given here.

Series [1] deals with T1, Sigma intracellular receptor 2 (Rattus norvegicus, UniProt Q5U3Y7).
T1 sequence (Q5U3Y7 whole entry): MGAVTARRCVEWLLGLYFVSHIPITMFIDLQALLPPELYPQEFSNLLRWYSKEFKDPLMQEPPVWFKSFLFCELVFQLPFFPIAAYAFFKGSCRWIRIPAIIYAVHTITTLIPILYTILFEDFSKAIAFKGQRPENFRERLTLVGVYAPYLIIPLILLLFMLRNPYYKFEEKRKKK
Nature of the series: Displacement of [3H]-di-o-tolylguanidine from sigma2 receptor in rat liver membrane incubated for 120 mins by liquid scintillation counting method relative to control. The class given is cell membranes. In outline: (§1)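 Competitive binding with [3H]di-o-tolylguanidine on rat liver membranes. Single-concentration values are % inhibition of radioligand binding at 1 µM test compound. Ki values are n = 3 (±SEM), except low-affinity compounds, which were measured once.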

Series [2] addresses Sigma non-opioid intracellular receptor 1 (Cavia porcellus, UniProt Q60492). Nature of the series: Displacement of [3H]-pentazocine from sigma1 receptor in guinea pig brain membrane incubated for 120 mins by liquid scintillation counting method. The class given is cell membranes. Background: Displacement assays read how much labelled ligand stays bound in the presence of the test substance.

The species named for a further series is Sus scrofa. Nature of the series: Displacement of [3H]-MK-801 from NMDA receptor PCP binding site in pig brain cortex at 1 uM incubated for 150 mins by liquid scintillation counting method relative to control. The class given is tissue-based.
The target of series [3] is T2, Sigma intracellular receptor 2 (Rattus norvegicus) (UniProt Q5U3Y7).
T2 sequence (whole entry): T1 sequence (Q5U3Y7 whole entry)
Nature of the series: Displacement of [3H]-di-o-tolylguanidine from sigma2 receptor in rat liver membrane at 1 uM incubated for 120 mins by liquid scintillation counting method relative to control. The class given is cell membranes. The method, boiled down: as §1

A further series concerns DU-145. Nature of the series: Antiproliferative activity against human DU145 cells assessed as reduction in cell viability at 10 uM incubated for 72 hrs by SRB assay. The class given is functional, cell-based. The method, boiled down: (§2)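 Cells from ATCC were grown in RPMI 1640 with 10% FBS, glutamine and penicillin-streptomycin. Seeding was 1×10^3 (lung) or 2×10^3 (prostate) cells/well. After 24 h, compounds were added at 10 µM for 72 h. Cells were fixed with 10% TCA and stained with sulforhodamine B for 30 min. Dye was solubilized in Tris base and OD read at 510 nm. Results are expressed as % of DMSO-treated cells.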

The nature of series [4]: Selectivity for sigma1 receptor in guinea pig brain membrane over sigma2 receptor in rat liver membrane. The format is cell membranes.
A short description of series [5]: n-octanol/aqueous buffer distribution coefficient, log D of compound at pH 7.4 by LC-MS analysis. The class given is physicochemical. The method, boiled down:
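Micro shake-flask method using 20 mM MOPS buffer pH 7.4 and n-octanol, mutually pre-saturated for 24 h. DMSO was kept below 1%. Three buffer:octanol volume ratios (1:1, 1:2, 2:1) were each run three times (n = 9). Tubes were vortexed 2 min and centrifuged 10 min at 20 °C. The aqueous layer was quantified by LC-MS against a matrix-matched calibration, and logD calculated from that concentration.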

Series [6] is described as follows: Metabolic stability in mouse liver microsomes assessed as parent compound remaining measured after 90 mins in presence of NADPH. Background: Liver microsomes are vesicles of endoplasmic reticulum, rich in cytochrome P450 enzymes.
Series [7] can be described thus: Drug metabolism in mouse liver microsomes assessed as metabolite 2-((1R,3S)-3-phenylcyclohexyl)ethanamine formation measured after 90 mins in presence of NADPH by LC-MS analysis. The note with it: 1.5 h. The format is ADME, Microsome. The method, boiled down:
(§3)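 Incubation with mouse liver microsomes and NADPH for 90 min at 37 °C. Metabolites were identified by LC-MS with collision-induced dissociation.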

A short description of series [8]: Drug metabolism in mouse liver microsomes assessed as metabolite 4-((1S,3R)-3-(2-(benzylamino)ethyl)cyclohexyl)benzene-1,2-diol formation measured after 90 mins in presence of NADPH by LC-MS analysis. The format is ADME, Microsome. The note with it: 1.5 h. In outline: as §3
The subject of another series is PC-3. Nature of the series: Antiproliferative activity against human PC-3 cells assessed as reduction in cell viability at 10 uM incubated for 72 hrs by SRB assay. The class given is functional, cell-based. In outline:
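PC3 prostate cancer cells grown adherent in RPMI 1640 with 2% glutamine, 10% FBS and 1% penicillin-streptomycin. Seeded at 2 × 10^3 cells/well; compound added at 10 µM 24 h later for 72 h. Cells fixed in 10% TCA, stained with sulforhodamine B 30 min, washed with 1% acetic acid, dye solubilised in Tris base, OD read at 510 nm; viability given as % of DMSO-treated cells.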
In general terms: Sulforhodamine B stains cellular protein and so reports cell mass.

Series [9] concerns the target Sigma non-opioid intracellular receptor 1 (Rattus norvegicus) (UniProt Q9R0C9). Nature of the series: Antagonist activity at sigma1 receptor in rat PC12 cells assessed as reduction in opipramol activity by measuring increase in Ca2+-influx at 10 nM measured after 30 mins in presence of KCl by Fura2AM dye based fluorescence microscopic analysis relative to control. The format is cell-based. Also on record: scale not given: the % may be the effect or the level left. In outline: (§4)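 Single PC12 cells loaded with 0.5 µM fura-2-AM plus 0.01% Pluronic F-127, 30 min, 37 °C, in HEPES saline pH 7.4 (138 mM NaCl, 6 mM KCl, 2 mM CaCl2). Cells were then washed 30 min and perfused. Test compounds were at 10 nM, and Ca2+ influx was triggered with KCl. Excitation was at 340/380 nm and emission at 510 nm. The F340/F380 ratio was calibrated with KD 224 nM. 10–20 cells per slide, ≥5 independent experiments.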

Series [10] has the same target. Nature of the series: Agonist activity at sigma1 receptor in rat PC12 cells assessed as reduction in KCl-induced Ca2+ influx at 10 nM measured after 30 mins by Fura2AM dye based fluorescence microscopic analysis. The class given is cell-based. The note with it: PC-12. In outline: as §4
In another series the test system is NCI-H441. Nature of the series: Antiproliferative activity against human NCI-H441 cells assessed as reduction in cell viability at 10 uM incubated for 72 hrs by SRB assay. The class given is functional, cell-based. The method, boiled down:
as §2

The subject of a further series is NCI-H358. Nature of the series: Antiproliferative activity against human NCI-H358 cells assessed as reduction in cell viability at 10 uM incubated for 72 hrs by SRB assay. The class given is functional, cell-based. In outline: as §2
Another series has as its system NCI-H522. Nature of the series: Antiproliferative activity against human NCI-H522 cells assessed as reduction in cell viability at 10 uM incubated for 72 hrs by SRB assay. The format is functional, cell-based. The method, boiled down:
as §2

Another series concerns CWR22R. Nature of the series: Antiproliferative activity against human 22Rv1 cells assessed as reduction in cell viability at 10 uM incubated for 72 hrs by SRB assay. The format is functional, cell-based. In outline:
as §2

Sigma non-opioid intracellular receptor 1 (Rattus norvegicus), sequence (Q9R0C9 whole entry, the tested form may be a part): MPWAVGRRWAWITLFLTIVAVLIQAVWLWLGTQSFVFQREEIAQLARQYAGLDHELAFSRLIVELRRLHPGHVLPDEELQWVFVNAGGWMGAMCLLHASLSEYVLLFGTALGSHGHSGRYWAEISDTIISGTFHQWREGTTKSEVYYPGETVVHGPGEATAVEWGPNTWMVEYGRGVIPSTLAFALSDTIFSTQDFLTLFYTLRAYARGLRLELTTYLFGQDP
Sigma non-opioid intracellular receptor 1, sequence (Q60492 whole entry): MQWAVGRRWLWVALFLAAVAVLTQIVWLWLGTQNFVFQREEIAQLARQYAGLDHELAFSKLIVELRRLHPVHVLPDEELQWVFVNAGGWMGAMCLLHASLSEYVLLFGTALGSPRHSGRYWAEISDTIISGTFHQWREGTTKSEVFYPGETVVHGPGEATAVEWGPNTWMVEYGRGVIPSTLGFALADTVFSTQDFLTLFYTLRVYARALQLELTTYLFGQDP

As usually defined, the Ki is the dissociation constant of the complex between target and ligand, obtained from inhibition or displacement. For the molecule `CN(C)CC[C@H]1CCC[C@@H](c2ccccc2)C1`, the inhibition constant (Ki) in series [1] was 0.156 µM; in series [2], 0.01 µM.

Consider `c1ccc(CNCC[C@@H]2CCC[C@@H](c3ccccc3)C2)cc1` [listing 1 of 2 here], for which the Ki is 0.057 µM in series [1] and 0.0018 µM in series [2].

In general, inhibition refers to the percentage by which the read-out fell short of the control. On to `NCC[C@@H]1CCC[C@@H](c2ccccc2)C1`, for which the inhibition turned out to be 15% in the series listed under Sus scrofa and 43% in [3]. This molecule also displayed a Ki in series [2] of 0.043 µM.

Turning to `CN(C)CC[C@@H]1CCC[C@H](c2ccccc2)C1`, the values for the inhibition constant (Ki) in [1] and in series [2] were 0.076 µM and 0.014 µM, respectively.

With `c1ccc(CNCC[C@H]2CCC[C@@H](c3ccccc3)C2)cc1`, the Ki was found to be 0.047 µM in series [1] and 0.0013 µM in series [2]. Moreover, the result in the series on DU-145 was Active. Further, the Selectivity ratio in [4] came to 35.

Consider `NCC[C@H]1CCC[C@@H](c2ccccc2)C1`, for which the inhibition amounted to 14% in the series listed under Sus scrofa and 24% in [3]. Besides, in [2], the Ki is 0.138 µM.

The logD is the decadic logarithm of the distribution of all forms, ionised or not, between an organic phase and buffer at a given pH. What is called fraction remaining is the share of the starting amount still present when the sample was taken. For the molecule `c1ccc(CNCC[C@@H]2CCC[C@H](c3ccccc3)C2)cc1` [listing 1 of 2 here], the inhibition constant Ki was determined as 0.049 µM in [1] and 0.00061 µM in [2]. The molecule further registered a logD in series [5] of 3.23. Further, in series [6], the amount remaining at 1.5 h is 43%. Moreover, the Drug metabolism entry in series [7] and in [8] was “Metabolite_Detected” each time.

Take `NCC[C@@H]1CCC[C@H](c2ccccc2)C1`: the inhibition in the series listed under Sus scrofa amounted to 11%; in series [3], 38%. Moreover, in series [2], the affinity corresponds to a Ki of 0.167 µM.

As for `c1ccc(CNCC[C@H]2CCC[C@H](c3ccccc3)C2)cc1`, the inhibition constant (Ki) in [1] came to 0.046 µM; in [2] it was 0.0014 µM. The molecule further had a logD in [5] of 3.34. Also, the result in the series on DU-145 was inactive. Further, in series [4], the Selectivity ratio came to 35.

On to `NCC[C@H]1CCC[C@H](c2ccccc2)C1`, for which the inhibition is 31% in the series listed under Sus scrofa and 60% in series [3]. In series [2], this molecule had a Ki of 0.603 µM.

With `CCCN(CCC)CCc1ccc(OC)c(OCCc2ccccc2)c1`, the outcome with PC-3 was Active.

With `c1ccc(CNCC[C@@H]2CCC[C@@H](c3ccccc3)C2)cc1` [listing 2 of 2 here], in the series with DU-145, the result was inactive. In series [4], the Selectivity ratio is 35.

`c1ccc(CNCC[C@@H]2CCC[C@H](c3ccccc3)C2)cc1` [listing 2 of 2 here]: the outcome in the series with DU-145 was Active.

Consider `CN(C)CCC1CCCC(c2ccccc2)C1` (mixture of isomers), for which the inhibition in the series listed under Sus scrofa was found to be 25%. For the same molecule, the Ki in series [1] amounted to 0.115 µM; in series [2], 0.0042 µM.

`c1ccc(CCCCNCCC2CCCC(c3ccccc3)C2)cc1` (mixture of isomers): the inhibition in the series listed under Sus scrofa was 11%. The inhibition constant Ki in series [1] came out at 0.093 µM; in series [2] it was 0.003 µM.

Regarding `c1ccc([C@@H]2CCC[C@@H](CCN3CCCC3)C2)cc1` (relative stereo), the inhibition in the series listed under Sus scrofa stood at 28%. Moreover, the Ki is 0.033 µM in [1] and 0.002 µM in [2]. The Activity in series [9] (PC-12, filed as antagonist) was determined as 100%. For the same molecule, the result in [10] was inactive.

Regarding `c1ccc(CNCC[C@@H]2CCC[C@@H](c3ccccc3)C2)cc1` (relative stereo) [listing 1 of 2 here], the Ki was 0.268 µM in series [1] and 0.0024 µM in [2].

For the molecule `c1ccc([C@H]2CCC[C@@H](CCN3CCCC3)C2)cc1` (relative stereo), the inhibition in the series listed under Sus scrofa came out at 36%. The Ki in series [1] was found to be 0.061 µM; in series [2], 0.0036 µM.

`c1ccc([C@H]2CCC[C@H](CCN3CCN(c4ccccc4)CC3)C2)cc1` (relative stereo) gave an inhibition in the series filed under Sus scrofa of 0%. The inhibition constant Ki came to 0.144 µM in series [1] and 0.013 µM in [2]. The result in the series on DU-145 was inactive.

Consider `c1ccc(CNCC[C@@H]2CCC[C@H](c3ccccc3)C2)cc1` (relative stereo) [listing 1 of 2 here], for which the Ki in series [1] was 0.13 µM; in [2], 0.0018 µM.

As to `c1ccc([C@H]2CCC[C@@H](CCN3CCN(c4ccccc4)CC3)C2)cc1` (relative stereo), the inhibition in the series filed under Sus scrofa is 0%. The Ki in [1] came out at 0.118 µM; in [2], 0.016 µM. In addition, in the series on DU-145, the result was inactive.

With `c1ccc(CNCC[C@@H]2CCC[C@@H](c3ccccc3)C2)cc1` (relative stereo) [listing 2 of 2 here], the inhibition in the series listed under Sus scrofa amounted to 31%. Further, in series [9] (PC-12, filed as antagonist), the Activity worked out at 100%. The outcome in [10] was inactive.

The molecule `c1ccc(CNCC[C@@H]2CCC[C@H](c3ccccc3)C2)cc1` (relative stereo) [listing 2 of 2 here] yielded an inhibition in the series listed under Sus scrofa of 11%. In addition, the outcome in the series with NCI-H441, in the series on NCI-H358, in the series with NCI-H522, in the series on PC-3, in the series with DU-145 and with CWR22R was Active. Besides, the outcome in series [9] (PC-12) and in series [10] was inactive.
